Experiments:
[1] = target: T1, 3-hydroxy-3-methylglutaryl-coenzyme A reductase (Rattus norvegicus, UniProt P51639); experiment: In vitro for inhibition of rat HMG-CoA reductase.; settings: read-out: I50
T1 sequence (P51639 whole entry): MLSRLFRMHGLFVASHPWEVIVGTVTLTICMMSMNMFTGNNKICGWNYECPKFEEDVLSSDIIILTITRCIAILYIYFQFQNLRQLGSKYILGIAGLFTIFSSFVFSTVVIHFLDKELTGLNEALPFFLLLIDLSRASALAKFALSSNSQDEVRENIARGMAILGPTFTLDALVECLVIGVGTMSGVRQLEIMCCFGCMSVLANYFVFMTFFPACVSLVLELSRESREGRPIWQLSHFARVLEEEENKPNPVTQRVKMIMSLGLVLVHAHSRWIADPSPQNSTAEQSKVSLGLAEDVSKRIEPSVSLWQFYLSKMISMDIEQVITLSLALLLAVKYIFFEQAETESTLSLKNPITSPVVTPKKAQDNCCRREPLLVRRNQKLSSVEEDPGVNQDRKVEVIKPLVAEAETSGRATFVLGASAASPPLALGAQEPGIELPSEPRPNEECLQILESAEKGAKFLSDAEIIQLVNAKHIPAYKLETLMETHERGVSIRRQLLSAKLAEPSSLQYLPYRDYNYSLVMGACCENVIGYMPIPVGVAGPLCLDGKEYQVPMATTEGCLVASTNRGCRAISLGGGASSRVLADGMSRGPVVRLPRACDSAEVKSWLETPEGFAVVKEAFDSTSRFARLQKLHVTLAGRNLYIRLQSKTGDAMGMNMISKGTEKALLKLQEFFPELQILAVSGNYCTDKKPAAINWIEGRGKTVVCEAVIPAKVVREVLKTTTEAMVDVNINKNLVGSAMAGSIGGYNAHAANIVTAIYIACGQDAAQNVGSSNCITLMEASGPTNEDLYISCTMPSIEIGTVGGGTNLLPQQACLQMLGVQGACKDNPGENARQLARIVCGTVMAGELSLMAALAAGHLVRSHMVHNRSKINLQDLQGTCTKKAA
Summary of the method: (§1)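 Enzyme source: hepatic microsomes from cholestyramine-fed Sprague-Dawley rats. Final assay conditions: 0.04 M potassium phosphate pH 7.2, KCl, sucrose, EDTA, 10 mM DTT, 1% DMSO, 50-200 µg microsomal protein. Microsomes were preincubated with 2.7 mM NADPH for 15 min at 37 °C, then with compound for 15 min. 100 µM 14C-[D,L]-HMG-CoA was then added for 20 min at 37 °C. Read-out: 14C-mevalonate, corrected by 3H-mevalonate recovery. I50 taken from composite dose-response regressions, 2-5 experiments.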

[2] = target: T1, 3-hydroxy-3-methylglutaryl-coenzyme A reductase; experiment: The compound was tested in vitro for inhibition of rat hepatic HMG-CoA reductase.; assay type: functional; settings: read-out: I50; summary of the method: as §1
[3] = species: Rattus norvegicus; experiment: The compound was tested for inhibition of Cholesterol synthesis from [14C]- Acetate in hepatocytes of rats.; assay type: functional; settings: Hepatocyte
Summary of the method: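 Rat hepatocytes were freshly isolated by collagenase perfusion, 70-90% viable. Cells were suspended at 5 × 10^6 per 2.0 mL in Tris pH 7.4 incubation medium with cofactors; DMSO was ≤1.0% final. Incubation was with [14C]acetate (2 µCi/mL) for 2.0 h at 37 °C. Lipids were extracted by Bligh-Dyer and the percent of label in the cholesterol peak was compared with controls. I50 from composite curves of two or more studies.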

[4] = species: Homo sapiens; experiment: The compound was tested for inhibition of Cholesterol synthesis from [14C]- Acetate in human skin fibroblasts; assay type: functional
Summary of the method: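 Human skin fibroblasts (passage 7-27) were plated at 5 × 10^5 cells/well and cultured 18 h. Sterol synthesis was induced by 24 h in serum-free MEM with 1.0% fatty acid-free BSA. Cells were preincubated with compound for 30 min (DMSO ≤1.0%), then given sodium [1-14C]acetate at 2.0 µCi/mL for 4 h. Label in the extracted cholesterol peak was compared with controls. I50 from composite curves of ≥2 experiments.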

[5] = tested on: Rattus norvegicus; experiment: The compound was tested in vivo for inhibition of Cholesterol Biosynthesis from [14C]- acetate in rat after peroral administration.; assay type: functional; settings: po
[6] = It is the ratio of I50 fibroblasts to that of I50 hepatocytes.; assay type: functional, Hepatocyte
Summary of the method: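 Selectivity is the ratio of I50 in human skin fibroblasts to I50 in freshly isolated rat hepatocytes. Each I50 came from [14C]acetate incorporation into cholesterol, measured as percent inhibition versus controls from composite dose-response data.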

[7] = tested on: Rattus norvegicus; experiment: The compound was tested in vivo for inhibition of Cholesterol Biosynthesis from [14C]- acetate in rat after intravenous administration.; assay type: functional
Summary of the method: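 Male Sprague-Dawley rats (200-300 g) were kept on a reverse light cycle. Salt forms were given iv into the tail vein in saline, 5 min before ip sodium [1-14C]acetate (25 µCi/100 g), dosed 2 h before mid-dark. Blood was taken 2 h after mid-dark. Read-out: 14C nonsaponifiable plasma lipid per mL versus controls, 4-5 rats/group. ED50 from log dose regressions, mean of ≥2 experiments.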

Structure (SMILES)	IC50 [1] [nM]	further results
Cc1c(-c2ccccc2)nc(C2CC2)c(C#CP(=O)(O)C[C@H](O)CC(=O)O)c1-c1ccc(F)cc1	4.6	
Cc1cc(F)ccc1-c1cc(-c2ccccc2)nc(C(C)C)c1CCP(=O)(O)C[C@H](O)CC(=O)O	115	
CC(C)c1nc(-c2ccccc2)cc(-c2ccc(F)cc2)c1COP(=O)(O)C[C@H](O)CC(=O)O		IC50 [2]: 12.7 nM
CC(C)c1nc2c(c(-c3ccc(F)cc3)c1/C=C/P(=O)(O)C[C@H](O)CC(=O)O)CCCc1ccccc1-2	1.3	
CC(C)c1nc(C(C)(C)C)cc(-c2ccc(F)cc2)c1COP(=O)(O)C[C@H](O)CC(=O)O		IC50 [2]: 1.4 nM
CC(C)c1nc2c(c(-c3ccc(F)cc3)c1COP(=O)(O)C[C@H](O)CC(=O)O)CCCc1ccccc1-2		IC50 [2]: 1.2 nM
Cc1c(-c2ccccc2)nc(C2CC2)c(/C=C/P(=O)(O)C[C@H](O)CC(=O)O)c1-c1ccc(F)cc1	2.5	
CC(C)c1nc(-c2ccccc2)c(C(C)C)c(-c2ccc(F)cc2)c1C#CP(=O)(O)C[C@H](O)CC(=O)O	9.8	
CC(C)c1nc(-c2ccccc2)cc(-c2ccc(F)cc2)c1CCP(=O)(O)C[C@H](O)CC(=O)O	181	
Cc1cc(F)ccc1-c1cc(-c2ccccc2)nc(C(C)C)c1C#CP(=O)(O)C[C@H](O)CC(=O)O	156	
Cc1nc(-c2ccccc2)c(C)c(-c2ccc(F)cc2)c1CCP(=O)(O)C[C@H](O)CC(=O)O	235	
Cc1cc(-c2cc(-c3ccccc3)nc(C(C)C)c2C#CP(=O)(O)C[C@H](O)CC(=O)O)ccc1F	22	
CCc1nc(-c2ccccc2)c(C)c(-c2ccc(F)cc2)c1C#CP(=O)(O)C[C@H](O)CC(=O)O	110	
CC(C)c1cc(-c2ccccc2)nc(-c2ccc(F)cc2)c1C#CP(=O)(O)C[C@H](O)CC(=O)O	420	
CC(C)c1cc(-c2ccccc2)nc(-c2ccc(F)cc2)c1/C=C/P(=O)(O)C[C@H](O)CC(=O)O	45.3	
CCc1nc(-c2ccccc2)c(C)c(-c2ccc(F)cc2)c1/C=C/P(=O)(O)C[C@H](O)CC(=O)O	4.7	
Cc1c(-c2ccccc2)nc(C2CC2)c(COP(=O)(O)C[C@H](O)CC(=O)O)c1-c1ccc(F)cc1		IC50 [2]: 1.3 nM
CC(C)c1nc(C(c2ccccc2)c2ccccc2)cc(-c2ccc(F)cc2)c1C#CP(=O)(O)C[C@H](O)CC(=O)O	14.9	

Structure (SMILES)	IC50 [1] [nM]	further results
CC(C)c1nc(C2CCCCC2)cc(-c2ccc(F)cc2)c1C#CP(=O)(O)C[C@H](O)CC(=O)O	48.4	
CC(C)c1nc(-c2cccc3c2OCO3)cc(-c2ccc(F)cc2)c1C#CP(=O)(O)C[C@H](O)CC(=O)O	84.6	
CCc1c(-c2ccccc2)nc(C(C)C)c(COP(=O)(O)C[C@H](O)CC(=O)O)c1-c1ccc(F)cc1		IC50 [2]: 2.5 nM
CC[C@H](C)C(=O)O[C@@H]1C[C@@H](C)C=C2C=C[C@H](C)[C@H](CC[C@@H](O)C[C@H](O)CC(=O)[O-])C21.[Na+] (stereo partly drawn)		ED50 [7]: 0.033 mg/kg; IC50 ([3]; read-out: I50): 146 nM; IC50 ([4]; read-out: I50): 18.8 nM; ED50 [5]: 0.4 mg/kg
CCc1c(-c2ccccc2)nc(C(C)C)c(CCP(=O)(O)C[C@H](O)CC(=O)O)c1-c1ccc(F)cc1	19.1	
O=C(O)C[C@@H](O)CP(=O)(O)OCc1c(-c2ccc(F)cc2)cc(-c2ccccc2)nc1C1CC1		IC50 [2]: 29 nM
Cc1ccccc1-c1cc(-c2ccc(F)cc2)c(C#CP(=O)(O)C[C@H](O)CC(=O)O)c(C(C)C)n1	32.6	
CC(C)c1nc2c(c(-c3ccc(F)cc3)c1CCP(=O)(O)C[C@H](O)CC(=O)O)CCCc1ccccc1-2	18.6	
Cc1c(-c2ccccc2)nc(C(C)C)c(COP(=O)(O)C[C@H](O)CC(=O)O)c1-c1ccc(F)cc1		IC50 [2]: 5.1 nM
CCc1nc(-c2ccccc2)c(C)c(-c2ccc(F)cc2)c1COP(=O)(O)C[C@H](O)CC(=O)O		IC50 [2]: 19.4 nM
Cc1nc(-c2ccccc2)c(C)c(-c2ccc(F)cc2)c1COP(=O)(O)C[C@H](O)CC(=O)O		IC50 [2]: 1300 nM
CC(C)c1nc2c(c(-c3ccc(F)cc3)c1C#CP(=O)(O)C[C@H](O)CC(=O)O)CCc1ccccc1-2	52.5	
CC(C)c1nc(C23CC4CC(CC(C4)C2)C3)cc(-c2ccc(F)cc2)c1C#CP(=O)(O)C[C@H](O)CC(=O)O	43.8	
CC[C@H](C)C(=O)O[C@H]1C[C@H](O)C=C2C=C[C@H](C)[C@H](CC[C@@H](O)C[C@@H](O)CC(=O)[O-])[C@H]21.[Na+] [PRAVASTATIN SODIUM]		ED50 [7]: 0.053 mg/kg; IC50 [2]: 24 nM; ED50 [5]: 0.75 mg/kg; Selectivity [6]: 31
CC(C)(C)c1nc(-c2ccccc2)cc(-c2ccc(F)cc2)c1C#CP(=O)(O)C[C@H](O)CC(=O)O	68.4	
CC(C)c1nc(-c2cccc3ccccc23)cc(-c2ccc(F)cc2)c1C#CP(=O)(O)C[C@H](O)CC(=O)O	28.7	
CC(C)c1nc(-c2cc(F)c(F)c(F)c2F)cc(-c2ccc(F)cc2)c1C#CP(=O)(O)C[C@H](O)CC(=O)O	8.9	

Continued, in another order:

IC50 [1] [nM]	Structure (SMILES)	further results
231	Cc1cc(-c2ccc(F)cc2)c(C#CP(=O)(O)C[C@H](O)CC(=O)O)c(C(C)C)n1	
3.2	CC(C)c1nc(C(C)(C)C)cc(-c2ccc(F)cc2)c1/C=C/P(=O)(O)C[C@H](O)CC(=O)O	
5.6	CCc1c(-c2ccccc2)nc(C(C)C)c(C#CP(=O)([O-])C[C@H](O)CC(=O)[O-])c1-c1ccc(F)cc1.[Na+].[Na+]	IC50 ([3]; read-out: I 50): 519 nM; IC50 ([4]; read-out: I 50): 6750 nM; ED50 [5]: 4.5 mg/kg; Selectivity [6]: 13
44.9	CC(C)c1nc(-c2ccccc2)c(F)c(-c2ccc(F)cc2)c1C#CP(=O)(O)C[C@H](O)CC(=O)O	
80.9	CC(C)c1cc(-c2ccc(F)cc2)c(C#CP(=O)(O)C[C@H](O)CC(=O)O)c(C(C)C)n1	
14.6	CC(C)c1nc(-c2cccs2)cc(-c2ccc(F)cc2)c1C#CP(=O)(O)C[C@H](O)CC(=O)O	
75.6	CC(C)c1nc2c(c(-c3ccc(F)cc3)c1C#CP(=O)(O)C[C@H](O)CC(=O)O)Cc1ccccc1-2	
9.2	Cc1c(-c2ccccc2)nc(C(C)C)c(CCP(=O)(O)C[C@H](O)CC(=O)O)c1-c1ccc(F)cc1	
79.8	CCc1nc(-c2ccccc2)c(C)c(-c2ccc(F)cc2)c1CCP(=O)(O)C[C@H](O)CC(=O)O	
9.2	Cc1c(-c2ccccc2)nc(C2CC2)c(CCP(=O)(O)C[C@H](O)CC(=O)O)c1-c1ccc(F)cc1	
3.9	Cc1cc(F)ccc1-c1cc(-c2ccccc2)nc(C(C)C)c1/C=C/P(=O)(O)C[C@H](O)CC(=O)O	
14.4	CC(C)c1nc2c(c(-c3ccc(F)cc3)c1C#CP(=O)(O)C[C@H](O)CC(=O)O)CCCc1ccccc1-2	
62.6	CC(C)c1nc(-c2ccccc2Cc2ccccc2)cc(-c2ccc(F)cc2)c1C#CP(=O)(O)C[C@H](O)CC(=O)O	
1300	Cc1nc(-c2ccccc2)c(C)c(-c2ccc(F)cc2)c1C#CP(=O)(O)C[C@H](O)CC(=O)O	
4.2	CC(C)c1nc(C2CC2)cc(-c2ccc(F)cc2)c1C#CP(=O)(O)C[C@H](O)CC(=O)O	
17.2	CC(C)c1nc(C(C)(C)C)cc(-c2ccc(F)cc2)c1CCP(=O)(O)C[C@H](O)CC(=O)O	
90.9	O=C(O)C[C@@H](O)CP(=O)(O)C#Cc1c(-c2ccc(F)cc2)cc(-c2ccccc2)nc1C1CC1	
15.6	CC(C)c1nc(-c2ccccc2)c(-c2ccccc2)c(-c2ccc(F)cc2)c1C#CP(=O)(O)C[C@H](O)CC(=O)O	
